In ChEMBL document CHEMBL1153580, “Synthesis and pharmacological investigation of 3-(substituted 1-phenylethanone)-4-(substituted phenyl)-1, 2, 3, 4-tetrahydropyrimidine-5-carboxylates” (Eur J Med Chem, 2009):

Experiments:
Mus musculus = assay: Analgesic activity against acetic acid-induced writhing in Swiss albino mouse assessed as protection at 20 mg/kg, po; format: functional
How it was run: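 Swiss albino mice (25–30 g), six per group, habituated 30 min individually in the test cage. Compound in 1% CMC given p.o. at 20 mg/kg. 1 h later, acetic acid injected i.p.; writhes (arching of back, body elongation, hind-limb extension) counted 5–15 min after injection. % inhibition = (n−n′)/n×100, where n and n′ are mean writhes in control and test.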

Rattus norvegicus [1] = assay: Antihypertensive activity in Norwegian albino rat assessed as inhibition of DOCA salt-induced systolic blood pressure at 10 mg/kg, po after 30 mins by non-invasive tail-cuff method; format: functional; conditions: Artery, 0.5 h
Rattus norvegicus [2] = assay: Antihypertensive activity in Norwegian albino rat assessed as inhibition of DOCA salt-induced systolic blood pressure at 10 mg/kg, po after 360 mins by non-invasive tail-cuff method; format: functional; conditions: Artery, 6 h
How it was run: (§1)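 Male rats (200–250 g), uninephrectomized under pentobarbital (50 mg/kg i.p.); one week later DOCA s.c. 30–50 mg/kg/week, with 1% w/v NaCl in drinking water. Groups of six, trained in restrainer, tail warmed at 33–34 °C. Compound in 0.5% CMC, 10 mg/kg orally. Systolic pressure read by tail-cuff before dosing and from 1 h after; three readings averaged. ANOVA.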

Rattus norvegicus [3] = assay: Antihypertensive activity in Norwegian albino rat assessed as inhibition of DOCA salt-induced systolic blood pressure at 10 mg/kg, po after 300 mins by non-invasive tail-cuff method; format: functional; conditions: Artery, 5 h; how it was run: as §1
Rattus norvegicus [4] = assay: Antihypertensive activity in Norwegian albino rat assessed as inhibition of DOCA salt-induced diastolic blood pressure at 10 mg/kg, po after 15 mins by invasive carotid artery cannulation method; format: functional; conditions: 0.25 h
How it was run: (§2)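 Male rats (200–250 g), uninephrectomized and given DOCA s.c. (30–50 mg/kg/week) with 1% NaCl drinking water. Anesthetized with pentobarbital (35 mg/kg i.p.); left carotid artery cannulated and exteriorized. After recovery and a baseline reading, compound given orally by feeding needle. Diastolic pressure recorded via transducer at 15, 30, 60, 120 and 180 min. Mean ± S.E.M.; repeated-measures ANOVA.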

Rattus norvegicus [5] = assay: Antiinflammatory activity in Norwegian albino rat assessed as inhibition of carrageenan-induced paw edema at 100 mg/kg, po after administered 60 mins prior to carrageenan-challenge measured after 5 hrs; format: functional
How it was run: (§3)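 Compound given orally as 100 mg/kg suspension in 0.5% CMC. 60 min later, carrageenan injected sub-plantar into the left hind paw. Paw volume measured within 30 s of injection, then at 1–5 h. % inhibition = [1−(Dt/Dc)]×100, where Dt and Dc are mean relative paw-volume changes in test and control. ANOVA.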

Rattus norvegicus [6] = assay: Antiinflammatory activity in Norwegian albino rat assessed as inhibition of carrageenan-induced paw edema at 100 mg/kg, po after administered 60 mins prior to carrageenan-challenge measured after 1 hr; format: functional; how it was run: as §3
Rattus norvegicus [7] = assay: Antihypertensive activity in Norwegian albino rat assessed as inhibition of DOCA salt-induced diastolic blood pressure at 10 mg/kg, po after 30 mins by invasive carotid artery cannulation method; format: functional; conditions: 0.5 h; how it was run: as §2
Rattus norvegicus [8] = assay: Antihypertensive activity in Norwegian albino rat assessed as inhibition of DOCA salt-induced systolic blood pressure at 10 mg/kg, po after 240 mins by non-invasive tail-cuff method; format: functional; conditions: Artery, 4 h; how it was run: as §1
Rattus norvegicus [9] = assay: Antihypertensive activity in Norwegian albino rat assessed as inhibition of DOCA salt-induced systolic blood pressure at 10 mg/kg, po after 420 mins by non-invasive tail-cuff method; format: functional; conditions: Artery, 7 h; how it was run: as §1
Rattus norvegicus [10] = assay: Antiinflammatory activity in Norwegian albino rat assessed as inhibition of carrageenan-induced paw edema at 100 mg/kg, po after administered 60 mins prior to carrageenan-challenge measured after 3 hrs; format: functional; how it was run: as §3
Rattus norvegicus [11] = assay: Antihypertensive activity in Norwegian albino rat assessed as inhibition of DOCA salt-induced systolic blood pressure at 10 mg/kg, po after 15 mins by non-invasive tail-cuff method; format: functional; conditions: Artery, 0.25 h
Rattus norvegicus [12] = assay: Antihypertensive activity in Norwegian albino rat assessed as inhibition of DOCA salt-induced systolic blood pressure at 10 mg/kg, po after 60 mins by non-invasive tail-cuff method; format: functional; conditions: Artery, 1 h; how it was run: as §1
Rattus norvegicus [13] = assay: Antihypertensive activity in Norwegian albino rat assessed as inhibition of DOCA salt-induced systolic blood pressure at 10 mg/kg, po after 480 mins by non-invasive tail-cuff method; format: functional; conditions: Artery, 8 h; how it was run: as §1
Rattus norvegicus [14] = assay: Gastrointestinal toxicity in albino rat assessed as ulcerogenic index at 50 mg/kg, po; format: organism-based; design: dose 50 mg/kg, route oral; conditions: in vivo
How it was run: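 Albino rats (150–200 g), six per group, food but not water withheld 24 h. Compound given p.o. at 50 mg/kg; controls received 1% methyl cellulose. Rats fed 17 h, then killed; stomach opened along greater curvature and examined under 4× magnifier. Lesions scored as large (>2 mm), small (1–2 mm) or punctiform (<1 mm). Severity index = treated mean score minus control mean score.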

Rattus norvegicus [15] = assay: Antihypertensive activity in Norwegian albino rat assessed as inhibition of DOCA salt-induced diastolic blood pressure at 10 mg/kg, po after 60 mins by invasive carotid artery cannulation method; format: functional; conditions: 1 h; how it was run: as §2
Rattus norvegicus [16] = assay: Antihypertensive activity in Norwegian albino rat assessed as inhibition of DOCA salt-induced systolic blood pressure at 10 mg/kg, po after 120 mins by non-invasive tail-cuff method; format: functional; conditions: Artery, 2 h; how it was run: as §1
Rattus norvegicus [17] = assay: Antihypertensive activity in Norwegian albino rat assessed as inhibition of DOCA salt-induced systolic blood pressure at 10 mg/kg, po after 180 mins by non-invasive tail-cuff method; format: functional; conditions: Artery, 3 h; how it was run: as §1
Rattus norvegicus [18] = assay: Antihypertensive activity in Norwegian albino rat assessed as inhibition of DOCA salt-induced diastolic blood pressure at 10 mg/kg, po after 180 mins by invasive carotid artery cannulation method; format: functional; conditions: 3 h; how it was run: as §2
Rattus norvegicus [19] = assay: Antihypertensive activity in Norwegian albino rat assessed as inhibition of DOCA salt-induced diastolic blood pressure at 10 mg/kg, po after 240 mins by invasive carotid artery cannulation method; format: functional; conditions: 4 h
Rattus norvegicus [20] = assay: Antihypertensive activity in Norwegian albino rat assessed as inhibition of DOCA salt-induced diastolic blood pressure at 10 mg/kg, po after 120 mins by invasive carotid artery cannulation method; format: functional; conditions: 2 h; how it was run: as §2

SMILES | Activity (Mus musculus) | inhibition in vivo at 10 mg/kg (Rattus norvegicus [1]) | inhibition in vivo at 10 mg/kg (Rattus norvegicus [2]) | inhibition in vivo at 10 mg/kg (Rattus norvegicus [3]) | inhibition in vivo at 10 mg/kg (Rattus norvegicus [4]) | inhibition in vivo at 100 mg/kg (Rattus norvegicus [5]) | inhibition in vivo at 100 mg/kg (Rattus norvegicus [6]) | inhibition in vivo at 10 mg/kg (Rattus norvegicus [7]) | inhibition in vivo at 10 mg/kg (Rattus norvegicus [8]) | inhibition in vivo at 10 mg/kg (Rattus norvegicus [9]) | inhibition in vivo at 100 mg/kg (Rattus norvegicus [10]) | inhibition in vivo at 10 mg/kg (Rattus norvegicus [11]) | inhibition in vivo at 10 mg/kg (Rattus norvegicus [12]) | inhibition in vivo at 10 mg/kg (Rattus norvegicus [13]) | UI (Rattus norvegicus [14]) | inhibition in vivo at 10 mg/kg (Rattus norvegicus [15]) | inhibition in vivo at 10 mg/kg (Rattus norvegicus [16]) | inhibition in vivo at 10 mg/kg (Rattus norvegicus [17]) | inhibition in vivo at 10 mg/kg (Rattus norvegicus [18]) | inhibition in vivo at 10 mg/kg (Rattus norvegicus [19]) | also measured
CCOC(=O)C1=C(C)NC(OC)N(CC(=O)c2ccc(Cl)cc2)C1c1ccc(O)cc1 (stereo not given) | 45.66% | 6.36% | 42% | 39.6% | 1.43% | 42% | 36.6% | 10.3% | 36.7% | 44% | 38.8% | 1% | 15.1% | 45.5% | 0.45 | 22.5% | 23.1% | 28.4% | 38.3% | 47.8% | inhibition in vivo at 10 mg/kg (Rattus norvegicus [20]): 30.1%
CCOC(=O)C1=C(C)NC(OC)N(CC(=O)c2ccc(Cl)cc2)C1c1ccc(C)cc1 (stereo not given) | 53.17% | 11.1% | 42% | 39.5% | 2.35% | 47.3% | 37.1% | 10.5% | 36.8% | 44% | 38.8% | 1.61% | 13.8% | 45.7% | 0.76 | 22.5% | 24% | 28% | 37.8% | 47.8% | inhibition in vivo at 10 mg/kg (Rattus norvegicus [20]): 30.4%
CCOC(=O)C1=C(C)NC(OC)N(CC(=O)c2ccc(Cl)cc2)C1c1ccc(Cl)cc1 (stereo not given) | 37.33% | 6.45% | 39.8% | 37.4% | 1.84% | 42% | 39.8% | 8.92% | 35.5% | 44% | 41% | 0.27% | 12.7% | 44.2% | 0.2 | 23.3% | 19.6% | 28.2% | 38.1% | 46.3% | inhibition in vivo at 10 mg/kg (Rattus norvegicus [20]): 30.6%
CCOC(=O)C1=C(C)NC(OC)N(CC(=O)c2ccc(OC)cc2)C1c1ccc(OC)cc1 (stereo not given) | 51.33% | 6.58% | 41.9% | 40.1% | 3.33% | 47.2% | 37.7% | 12.1% | 36% | 46.5% | 39.8% | 1.57% | 15.1% | 48.6% | 0.2 | 23.5% | 21.6% | 27.8% | 39.4% | 48.8% | inhibition in vivo at 10 mg/kg (Rattus norvegicus [20]): 31.1%
CCOC(=O)C1=C(C)NC(OC)N(CC(=O)c2ccccc2)C1c1ccc(OC)cc1 (stereo not given) | 59.76% | 6.58% | 42.9% | 41.4% | 2.3% | 52.6% | 38.8% | 10.6% | 36% | 45% | 40.5% | 1.57% | 13.7% | 45.9% | 0.75 | 22.9% | 20.4% | 28% | 37.9% | 48.2% | inhibition in vivo at 10 mg/kg (Rattus norvegicus [20]): 30.9%
